Reference: ChEMBL document CHEMBL4842317, “Discovery of novel 3-hydroxyandrosta-5,7-Diene-17-Carboxylic acid derivatives as anti-inflammatory bowel diseases (IBD) agents” (Eur J Med Chem, 2021)
Activity calls are given as the source filed them. No cut-off for these calls is given here.

What was measured:
RAW264.7 [1] = experiment: Antiinflammatory activity against mouse RAW264.7 cells assessed as inhibition of LPS-induced NO production measured after 24 hrs by Griess assay; type: functional, cell-based; conditions: RAW264.7, 24 h
Procedure, shortened: (§1)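 RAW 264.7 cells (1 × 10^5 cells/mL) are cultured 24 h, stimulated with LPS (100 ng/mL final), and treated with compounds from 100 μM downward for 24 h in DMEM with 10% FBS. Medium nitrite is measured by Griess reaction (sulfanilamide, naphthylethylenediamine, phosphoric acid, 10 min, room temperature, dark). Mean + SD from three independent experiments.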

RAW264.7 [2] = experiment: Cytotoxicity against mouse RAW264.7 cells assessed as reduction in cell viability at 3 to 100 uM incubated for 24 hrs in presence of LPS by MTT assay; type: cell-based; conditions: raw264.7, 24 h, dose 3-100 µM
Procedure, shortened: (§2)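 RAW 264.7 cells are seeded at 1.0 × 10^4 per well and incubated overnight. Compounds are added at concentrations from 100 μM downward, with or without LPS (100 ng/mL), for 24 h. MTT (0.5 mg/mL) is added for 4 h and the formazan is dissolved in DMSO for the read-out.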

RAW264.7 [3] = experiment: Antiinflammatory activity against mouse RAW264.7 cells assessed as inhibition of LPS-induced NO production at 20 uM after 24 hrs by Griess assay; type: functional; procedure, shortened: as §1
RAW264.7 [4] = experiment: Cytotoxicity against mouse RAW264.7 cells assessed as reduction in cell viability at 3 to 100 uM incubated for 24 hrs by MTT assay; type: cell-based; conditions: raw264.7, 24 h, dose 3-100 µM; procedure, shortened: as §2
RAW264.7 [5] = experiment: Antiinflammatory activity against mouse RAW264.7 cells assessed as inhibition of LPS-induced iNOS mRNA expression at 20 uM incubated for 8 hrs in presence of LPS by qRT-PCR analysis; type: functional, cell-based
Procedure, shortened: (§3)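 RAW 264.7 cells are grown 12 h in six-well plates, then exposed to LPS (100 ng/ml) plus compound for 8 h. Reverse transcription is followed by SYBR Green qPCR with GAPDH as internal control. Relative expression is calculated by 2^-ΔΔCT versus the untreated control. Mean + SD from three independent experiments.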

RAW264.7 [6] = experiment: Antiinflammatory activity against mouse RAW264.7 cells assessed as inhibition of LPS-induced COX2 mRNA expression at 20 uM incubated for 8 hrs in presence of LPS by qRT-PCR analysis; type: functional, cell-based; procedure, shortened: as §3
RAW264.7 [7] = experiment: Antiinflammatory activity against mouse RAW264.7 cells assessed as decrease in LPS-induced IL-1beta mRNA expression at 20 uM in presence of LPS by qRT-PCR analysis; type: functional, cell-based; procedure, shortened: as §3
RAW264.7 [8] = experiment: Antiinflammatory activity against mouse RAW264.7 cells assessed as decrease in LPS-induced IL-6 mRNA expression at 20 uM in presence of LPS by qRT-PCR analysis; type: functional, cell-based; procedure, shortened: as §3
RAW264.7 [9] = experiment: Antiinflammatory activity against mouse RAW264.7 cells assessed as decrease in LPS-induced TNF-alpha mRNA expression at 20 uM in presence of LPS by qRT-PCR analysis; type: functional, cell-based; procedure, shortened: as §3
RAW264.7 [10] = experiment: Antiinflammatory activity against mouse RAW264.7 cells assessed as inhibition of LPS-induced MCP-1 mRNA expression at 20 uM in presence of LPS by qRT-PCR analysis; type: functional, cell-based; procedure, shortened: as §3
RAW264.7 [11] = experiment: Antiinflammatory activity against mouse RAW264.7 cells assessed as decrease in LPS-induced NF-kappB mRNA expression at 20 uM in presence of LPS by qRT-PCR analysis; type: functional, cell-based; procedure, shortened: as §3
Mus musculus [12] = experiment: Antiinflammatory activity against DSS-induced colitis C57BL/6 mouse model assessed as reduction in scores of stool consistency and bleeding at 20 mg/kg, ip administered for 7 days by immunohistochemistry analysis; type: functional, organism-based; conditions: time 7.0 day
Mus musculus [13] = experiment: Antiinflammatory activity against DSS-induced colitis C57BL/6 mouse model assessed as dispersed CD86-positive cells in colon at 20 mg/kg, ip administered for 7 days by hematoxylin and eosin staining based microscopic analysis; type: functional, organism-based; conditions: time 7.0 day
Procedure, shortened: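 DSS colitis (3.5% DSS, male C57BL/6 mice, n=5 per group) with 7-day intraperitoneal dosing in saline/castor oil/ethanol/DMSO vehicle. Colons are fixed in formalin, paraffin-embedded and stained with H&E (viewed at 200X). Separately, sections undergo CD86 immunohistochemistry (citrate antigen retrieval, 3% H2O2 block, 1:200 primary and HRP secondary, hematoxylin counterstain) viewed at 400X.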

Compound | IC50 (RAW264.7 [1]) | Activity (RAW264.7 [2]) | inhibition at 20 µM (RAW264.7 [3]) | Activity (RAW264.7 [4]) | Activity (RAW264.7 [5]) | Activity (RAW264.7 [6]) | Activity (RAW264.7 [7]) | Activity (RAW264.7 [8]) | Activity (RAW264.7 [9]) | Activity (RAW264.7 [10]) | Activity (RAW264.7 [11]) | Activity (Mus musculus [12]) | Activity (Mus musculus [13])
C[C@]12CC[C@H]3[C@@H](CC=C4C[C@@H](O)CC[C@@]43C)[C@@H]1CC[C@@H]2C(=O)NCCO | > 20 µM | Non-Toxic | 41.1% | Non-Toxic | – | – | – | – | – | – | – | – | –
CCCOC(=O)[C@H]1CC[C@H]2C3=CC=C4C[C@@H](O)CC[C@]4(C)[C@H]3CC[C@]12C | 9.02 µM | Non-Toxic | 89.4% | Non-Toxic | Active | Active | Active | Active | Active | Active | Active | – | –
CCCCOC(=O)[C@H]1CC[C@H]2C3=CC=C4C[C@@H](O)CC[C@]4(C)[C@H]3CC[C@]12C | > 20 µM | Non-Toxic | 37.8% | Non-Toxic | – | – | – | – | – | – | – | – | –
C[C@]12CC[C@H]3[C@@H](CC=C4C[C@@H](O)CC[C@@]43C)[C@@H]1CC[C@@H]2C(=O)NCCc1ccccc1 | > 20 µM | Non-Toxic | 45.4% | Non-Toxic | – | – | – | – | – | – | – | – | –
CCCCNC(=O)[C@H]1CC[C@H]2[C@@H]3CC=C4C[C@@H](O)CC[C@]4(C)[C@H]3CC[C@]12C | > 20 µM | Non-Toxic | 44.4% | Non-Toxic | – | – | – | – | – | – | – | – | –
CC[C@](C)(O)[C@H]1CC[C@H]2C3=CC=C4C[C@@H](O)CC[C@]4(C)[C@H]3CC[C@@]21C | 27 µM | Non-Toxic | 52.5% | Non-Toxic | – | – | – | – | – | – | – | – | –
C[C@]12CC[C@H]3[C@@H](CC=C4C[C@@H](O)CC[C@@]43C)[C@@H]1CC[C@@H]2C(=O)NCCN1CCOCC1 | > 20 µM | Non-Toxic | 36.4% | Non-Toxic | – | – | – | – | – | – | – | – | –
C[C@]12CC[C@H]3[C@@H](CC=C4C[C@@H](O)CC[C@@]43C)[C@@H]1CC[C@@H]2C(=O)NCCCn1ccnc1 | > 20 µM | Non-Toxic | 50.4% | Non-Toxic | – | – | – | – | – | – | – | – | –
Cc1ccn(C(=O)[C@H]2CC[C@H]3[C@@H]4CC=C5C[C@@H](O)CC[C@]5(C)[C@H]4CC[C@]23C)n1 | > 20 µM | Non-Toxic | 35.8% | Non-Toxic | – | – | – | – | – | – | – | – | –
C[C@@H]1C[C@H]2[C@@H]3CCC4=CC(=O)C=C[C@]4(C)[C@@]3(F)[C@@H](O)C[C@]2(C)[C@@]1(O)C(=O)CO [DEXAMETHASONE] | 14.8 µM | – | 93.6% | – | – | – | – | – | Active | – | – | Active | Active
COC(=O)[C@H]1CC[C@H]2C3=CC=C4C[C@@H](O)CC[C@]4(C)[C@H]3CC[C@]12C | > 20 µM | Non-Toxic | 21.8% | Non-Toxic | – | – | – | – | – | – | – | – | –
CCN(CC)C(=O)[C@H]1CC[C@H]2[C@@H]3CC=C4C[C@@H](O)CC[C@]4(C)[C@H]3CC[C@]12C | > 20 µM | Non-Toxic | 25.5% | Non-Toxic | – | – | – | – | – | – | – | – | –
CCCNC(=O)[C@H]1CC[C@H]2[C@@H]3CC=C4C[C@@H](O)CC[C@]4(C)[C@H]3CC[C@]12C | 15.6 µM | Non-Toxic | 72.8% | Non-Toxic | inactive | Active | inactive | inactive | inactive | Active | Active | – | –
CC(C)(O)CNC(=O)[C@H]1CC[C@H]2[C@@H]3CC=C4C[C@@H](O)CC[C@]4(C)[C@H]3CC[C@]12C | > 20 µM | Non-Toxic | 38.8% | Non-Toxic | – | – | – | – | – | – | – | – | –
C[C@]12CC[C@H]3[C@@H](CC=C4C[C@@H](O)CC[C@@]43C)[C@@H]1CC[C@@H]2C(=O)NCCN1CCCC1 | 31.3 µM | Non-Toxic | 50.4% | Non-Toxic | – | – | – | – | – | – | – | – | –
C[C@]12CC[C@H]3[C@@H](CC=C4C[C@@H](O)CC[C@@]43C)[C@@H]1CC[C@@H]2C(=O)NC1CC1 | > 20 µM | Non-Toxic | 40.5% | Non-Toxic | – | – | – | – | – | – | – | – | –
CC(C)NC(=O)[C@H]1CC[C@H]2[C@@H]3CC=C4C[C@@H](O)CC[C@]4(C)[C@H]3CC[C@]12C | > 20 µM | Non-Toxic | 7.84% | Non-Toxic | – | – | – | – | – | – | – | – | –
C[C@]12CC[C@H]3[C@@H](CC=C4C[C@@H](O)CC[C@@]43C)[C@@H]1CC[C@@H]2C(=O)NC1CCCCC1 | > 20 µM | Non-Toxic | 47.8% | Non-Toxic | – | – | – | – | – | – | – | – | –
C[C@]12CC[C@H]3[C@@H](CC=C4C[C@@H](O)CC[C@@]43C)[C@@H]1CC[C@@H]2C(=O)N1CCCCC1 | > 20 µM | Non-Toxic | 37.4% | Non-Toxic | – | – | – | – | – | – | – | – | –
CCOC(=O)[C@H]1CC[C@H]2C3=CC=C4C[C@@H](O)CC[C@]4(C)[C@H]3CC[C@]12C | > 20 µM | Non-Toxic | 11.3% | Non-Toxic | – | – | – | – | – | – | – | – | –
C[C@]12CC[C@H]3[C@@H](CC=C4C[C@@H](O)CC[C@@]43C)[C@@H]1CC[C@@H]2C(=O)Nc1n[nH]cc1C#N | > 20 µM | Non-Toxic | 24.9% | Non-Toxic | – | – | – | – | – | – | – | – | –
CC(=O)NCCNC(=O)[C@H]1CC[C@H]2[C@@H]3CC=C4C[C@@H](O)CC[C@]4(C)[C@H]3CC[C@]12C | > 20 µM | Non-Toxic | 16.1% | Non-Toxic | – | – | – | – | – | – | – | – | –
C[C@]12CC[C@H]3[C@@H](CC=C4C[C@@H](O)CC[C@@]43C)[C@@H]1CC[C@@H]2C(=O)NCCc1cccs1 | 21.2 µM | Non-Toxic | 55.6% | Non-Toxic | – | – | – | – | – | – | – | – | –
CC(C)CCNC(=O)[C@H]1CC[C@H]2[C@@H]3CC=C4C[C@@H](O)CC[C@]4(C)[C@H]3CC[C@]12C | 11.3 µM | Non-Toxic | 59.2% | Non-Toxic | – | – | – | – | – | – | – | – | –
CCC[C@](C)(O)[C@H]1CC[C@H]2C3=CC=C4C[C@@H](O)CC[C@]4(C)[C@H]3CC[C@@]21C | > 20 µM | Non-Toxic | 55.3% | Non-Toxic | – | – | – | – | – | – | – | – | –
CCCC[C@](C)(O)[C@H]1CC[C@H]2C3=CC=C4C[C@@H](O)CC[C@]4(C)[C@H]3CC[C@@]21C | > 20 µM | Non-Toxic | 28.8% | Non-Toxic | – | – | – | – | – | – | – | – | –
